In ChEMBL document CHEMBL3813686, “Biologically Active Acetylenic Amino Alcohol and N-Hydroxylated 1,2,3,4-Tetrahydro-β-carboline Constituents of the New Zealand Ascidian Pseudodistoma opacum” (J Nat Prod, 2016):
≈ marks a conversion by molar mass, not a printed value. Calls of active or inactive are those of the source. The rule behind the calls is not given here.

What was measured:
Escherichia coli [1] = assay: Antibacterial activity against Escherichia coli ATCC 25922 incubated overnight by microbroth-dilution method; type: functional
In short: (§1)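 Mueller Hinton broth cultures were grown overnight at 37 °C with shaking at 200 rpm. Inoculum was adjusted to approximately 5 × 10^5 cfu/mL final, confirmed by retrospective plating. Compounds were dissolved in DMSO and tested in doubling dilutions, with untreated and DMSO controls. Plates were incubated overnight at 37 °C. Each concentration was run in triplicate on three separate occasions.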

Staphylococcus aureus [2] = assay: Bactericidal activity against Staphylococcus aureus XEN36 incubated overnight by microbroth-dilution method; type: functional
In short: (§2)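 Broth from the MIC wells (standard microbroth dilution, ~5 × 10^5 cfu/mL in Mueller Hinton broth) was transferred into fresh medium and incubated overnight at 37 °C, then scored for growth. Cell dilutions were also plated. MBC was taken as a reduction of at least 3 logs from the initial inoculum.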

[3] = system: Mycobacterium tuberculosis; assay: Antibacterial activity against Mycobacterium tuberculosis BSG001 incubated overnight by microbroth-dilution method; type: functional
In short: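 M. tuberculosis H37Rv carrying a bacterial luciferase vector, grown 2 weeks at 37 °C (100 rpm) in Middlebrook 7H9 with ADC and glycerol. Assay medium was 7H9 without Tween or kanamycin. Compounds in DMSO were tested in doubling dilutions from 64 to 1 μg/mL, with untreated and DMSO controls, incubated overnight at 37 °C. Triplicate wells per concentration; three separate experiments.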

Staphylococcus aureus [4] = assay: Antibacterial activity against Staphylococcus aureus XEN36 incubated overnight by microbroth-dilution method; type: functional; in short: as §1
[5] = system: Mycobacterium tuberculosis; assay: Bactericidal activity against Mycobacterium tuberculosis BSG001 incubated overnight by microbroth-dilution method; type: functional
In short: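 Broth microdilution on luciferase-tagged M. tuberculosis H37Rv in 7H9 medium without Tween or kanamycin, using DMSO-dissolved compounds at 64–1 μg/mL (doubling) and incubating overnight at 37 °C. 5 μL from the MIC wells went into 195 μL fresh medium and was incubated overnight at 37 °C. Dilutions were also plated. MBC was taken as at least a 3-log drop from the initial inoculum.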

Escherichia coli [6] = assay: Bactericidal activity against Escherichia coli ATCC 25922 incubated overnight by microbroth-dilution method; type: functional; in short: as §2
Plasmodium falciparum = assay: Antiplasmodial activity against chloroquine-resistant Plasmodium falciparum FcB1/Columbia infected in erythrocytes assessed as inhibition of parasite growth after 48 hrs by 3H-hypoxanthine incorporation assay; type: functional, organism-based
Escherichia coli [7] = assay: Antibacterial activity against Escherichia coli after 24 hrs by broth macrodilution method; type: functional
Escherichia coli [8] = assay: Antibacterial activity against Escherichia coli ATCC 25922 after 16 hrs by resazurin dye based fluorescence assay; type: functional; details: ATCC 25922, 16 h
Staphylococcus aureus [9] = assay: Antibacterial activity against Staphylococcus aureus ATCC 25923 after 16 hrs by resazurin dye based fluorescence assay; type: functional; details: ATCC 25923, 16 h
[10] = system: Mycobacterium tuberculosis; assay: Antibacterial activity against Mycobacterium tuberculosis H37Ra after 7 days by resazurin dye based fluorescence assay; type: functional; details: 168 h

| SMILES | MIC (Escherichia coli [1]) | MBC (Staphylococcus aureus [2]) | MIC [3] | MIC (Staphylococcus aureus [4]) | MBC [5] | MBC (Escherichia coli [6]) | also measured |
| --- | --- | --- | --- | --- | --- | --- | --- |
| C=CCCC#CC#CCCCCCCC[C@H](O)CN | 170 µM | 32 µg/mL | 85 µM | 85 µM | 64 µg/mL | > 128 µg/mL | – |
| N=C(N)NCCCCC1NCCc2c1n(O)c1cc(Br)ccc21 (configuration not stated) | 106 µM | 53 µM | 106 µM | 53 µM | 106 µM | 106 µM | IC50 (Plasmodium falciparum): 3.8 µM |
| CCCCC/C=C\C/C=C\CC/C=C/C[C@H](O)[C@H](C)N | – | – | – | – | – | – | MIC (Escherichia coli [7]): 360 µM (≈ 101 µg/mL) |
| CO[C@H]1/C=C/O[C@@]2(C)Oc3c(C)c(O)c4c(O)c(c(/C=N/N5CCN(C)CC5)c(O)c4c3C2=O)NC(=O)/C(C)=C\C=C\[C@H](C)[C@H](O)[C@@H](C)[C@@H](O)[C@@H](C)[C@H](OC(C)=O)[C@@H]1C [RIFAMPIN] | 8 µg/mL | 0.008 µg/mL | 0.161 µg/mL | 0.004 µg/mL | 0.161 µg/mL | 8 µg/mL | – |
| C=CCCCCCC/C=C\C[C@H](O)[C@H](C)N | – | – | – | – | – | – | MIC (Escherichia coli [7]): 196 µM (≈ 44.2 µg/mL) |
| CCCCCCCCCCC[C@H](O)[C@H](C)N | – | – | – | – | – | – | MIC (Escherichia coli [8]): 33 µM (≈ 7.57 µg/mL); MIC (Staphylococcus aureus [9]): 33 µM (≈ 7.57 µg/mL); MIC [10]: 33 µM (≈ 7.57 µg/mL) |
| C=CCCC#CC#CCCCCCCC[C@@H](CNC(=O)c1ccccc1)OC(=O)c1ccccc1 | – | – | – | – | – | – | Activity (Escherichia coli [1]): inactive; Activity [3]: inactive; Activity (Staphylococcus aureus [4]): inactive |
